Assay results: ChEMBL document CHEMBL4680125, “Synthesis and bioevaluation of 1-phenylimidazole-4-carboxylic acid derivatives as novel xanthine oxidoreductase inhibitors” (Eur J Med Chem, 2020)
Active and inactive are the calls of the source. The rule behind the calls is not given here.

Key:
[1] = target: Xanthine dehydrogenase/oxidase (Bos taurus, UniProt P80457); assay: Inhibition of bovine xanthine oxidase assessed as reduction in uric acid formation using xanthine as substrate incubated for 3 mins by microplate assay
Xanthine dehydrogenase/oxidase, sequence (P80457 whole entry): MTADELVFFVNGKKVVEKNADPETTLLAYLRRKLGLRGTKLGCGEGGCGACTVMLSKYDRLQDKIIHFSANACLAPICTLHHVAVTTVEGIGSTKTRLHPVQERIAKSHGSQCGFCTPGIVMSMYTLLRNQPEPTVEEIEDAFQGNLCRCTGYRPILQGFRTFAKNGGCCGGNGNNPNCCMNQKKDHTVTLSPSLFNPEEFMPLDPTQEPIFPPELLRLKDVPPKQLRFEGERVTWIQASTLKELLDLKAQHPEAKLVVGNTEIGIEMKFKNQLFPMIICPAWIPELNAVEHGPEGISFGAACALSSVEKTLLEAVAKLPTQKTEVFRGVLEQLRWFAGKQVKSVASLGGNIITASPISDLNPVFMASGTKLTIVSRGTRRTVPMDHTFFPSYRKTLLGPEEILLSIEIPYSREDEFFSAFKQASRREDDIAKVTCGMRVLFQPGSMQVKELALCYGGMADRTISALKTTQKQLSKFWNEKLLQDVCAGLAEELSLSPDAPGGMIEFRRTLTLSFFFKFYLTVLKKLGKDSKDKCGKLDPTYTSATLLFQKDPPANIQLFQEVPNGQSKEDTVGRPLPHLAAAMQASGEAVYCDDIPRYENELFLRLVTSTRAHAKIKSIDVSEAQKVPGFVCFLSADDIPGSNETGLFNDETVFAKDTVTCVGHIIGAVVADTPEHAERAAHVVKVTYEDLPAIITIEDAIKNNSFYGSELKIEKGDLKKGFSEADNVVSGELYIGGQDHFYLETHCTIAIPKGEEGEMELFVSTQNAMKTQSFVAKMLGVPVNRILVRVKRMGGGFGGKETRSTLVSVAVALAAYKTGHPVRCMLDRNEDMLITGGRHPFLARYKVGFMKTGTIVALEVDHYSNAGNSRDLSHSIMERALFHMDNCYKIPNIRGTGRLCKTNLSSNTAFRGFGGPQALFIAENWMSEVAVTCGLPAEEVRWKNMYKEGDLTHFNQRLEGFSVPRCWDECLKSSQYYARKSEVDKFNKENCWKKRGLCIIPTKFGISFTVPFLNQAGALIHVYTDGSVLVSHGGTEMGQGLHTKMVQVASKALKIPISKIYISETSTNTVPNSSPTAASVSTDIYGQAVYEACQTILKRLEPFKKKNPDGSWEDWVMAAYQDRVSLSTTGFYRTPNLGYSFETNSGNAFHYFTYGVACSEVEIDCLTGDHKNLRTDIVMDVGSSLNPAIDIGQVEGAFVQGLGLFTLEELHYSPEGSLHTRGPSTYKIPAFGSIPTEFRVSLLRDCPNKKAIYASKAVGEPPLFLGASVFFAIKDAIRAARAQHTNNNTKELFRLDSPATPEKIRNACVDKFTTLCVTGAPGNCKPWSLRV

[2] = Toxicity in ICR mouse model of xanthine/potassium oxonate-induced hyperuricemia assessed as urea nitrogen level at 5 mg/kg, ig qd treated subsequently for 7 days relative to control; format: organism-based; details: in vivo, po, 168 h, time 7 day
Method in brief: (§1)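 Long-term model in ICR mice: potassium oxonate 250 mg/kg s.c. plus hypoxanthine 150 mg/kg i.p. at 9:00 AM, once daily for 7 days. Compound dosed intragastrically at 5 mg/kg (0.5% CMC-Na suspension) at 10:00 AM for 7 days. Serum obtained by centrifugation at 4000 r/min for 10 min and stored at −80 °C. Uric acid, creatinine and urea nitrogen measured with diagnostic kits; n = 8.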

Mus musculus [3] = assay: Hypouricemic activity in ICR mouse model of xanthine/potassium oxonate-induced acute hyperuricemia assessed as decrease in serum uric acid level at 5 mg/kg, ig measured after 4 hrs relative to control; format: functional, organism-based
Method in brief: (§2)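 ICR mice (18–22 g), acclimatized ≥1 week. Acute hyperuricemia induced by potassium oxonate 250 mg/kg s.c. plus hypoxanthine 400 mg/kg i.p., both in saline. Baseline tail blood taken at 1 h, then compound given intragastrically at 5 mg/kg as a suspension in 0.5% CMC-Na; model group received vehicle. […] Mean ± S.D.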

Mus musculus [4] = assay: Hypouricemic activity in ICR mouse model of xanthine/potassium oxonate-induced long term hyperuricemia assessed as decrease in serum uric acid level at 5 mg/kg, ig qd treated subsequently for 7 days relative to control; format: functional, organism-based; details: time 7.0 day; method in brief: as §1
[5] = Toxicity in ICR mouse model of xanthine/potassium oxonate-induced hyperuricemia assessed as creatinine level at 5 mg/kg, ig qd treated subsequently for 7 days relative to control; format: organism-based; details: in vivo, po, 168 h, time 7 day; method in brief: as §1
Mus musculus [6] = assay: Hypouricemic activity in ICR mouse model of xanthine/potassium oxonate-induced acute hyperuricemia assessed as decrease in serum uric acid level at 5 mg/kg, ig relative to control; format: functional, organism-based; details: TDE = time-dependent effect; method in brief: as §2

IC50 [1] [nM]	Structure (SMILES)	other results
510	CC(C)COc1ccc(-c2c[nH]c(C(=O)O)n2)cc1C#N	–
94.5	CC(C)COc1ccc(-n2cnc(C(=O)O)c2)cc1C#N	–
55.6	N#Cc1cc(-n2cnc(C(=O)O)c2)ccc1N1CCCCC1	–
34.1	N#Cc1cc(-n2cnc(C(=O)O)c2)ccc1N1CCCC1	–
948	CCOc1ccc(-c2c[nH]c(C(=O)O)n2)cc1C#N	–
8	N#Cc1cc(-n2cnc(C(=O)O)c2)ccc1N1CCCCCCC1	Activity [2]: Toxic; Activity (Mus musculus [3]): Active; Activity (Mus musculus [4]): Active; Activity [5]: Toxic; Activity (Mus musculus [6]): Tde
226	CCOc1ccc(-n2cnc(C(=O)O)c2)cc1C#N	–
30.5	CC1CCN(c2ccc(-n3cnc(C(=O)O)c3)cc2C#N)CC1	–
73.9	CCC(C)Oc1ccc(-n2cnc(C(=O)O)c2)cc1C#N (configuration not stated)	–
27.1	CC(C)CN(C)c1ccc(-n2cnc(C(=O)O)c2)cc1C#N	–
387	N#Cc1cc(-c2c[nH]c(C(=O)O)n2)ccc1OC1CCCC1	–
750	CC(C)Oc1ccc(-c2c[nH]c(C(=O)O)n2)cc1C#N	–
29.8	CCC(CC)COc1ccc(-n2cnc(C(=O)O)c2)cc1C#N	–
34.5	COc1ccc(-c2ccc(-n3cnc(C(=O)O)c3)cc2C#N)cc1	–
47.4	N#Cc1cc(-n2cnc(C(=O)O)c2)ccc1OC1CCCCC1	–
74.4	COc1cccc(-c2ccc(-n3cnc(C(=O)O)c3)cc2C#N)c1	–
40.6	CCC(CC)Oc1ccc(-n2cnc(C(=O)O)c2)cc1C#N	–
198	CC(C)Oc1ccc(-n2cnc(C(=O)O)c2)cc1C#N	–
2160	CC(C)COc1ccc(-c2cn(C)c(C(=O)O)n2)cc1C#N	–
67.9	CC(C)(C)COc1ccc(-n2cnc(C(=O)O)c2)cc1C#N	–
63	N#Cc1cc(-n2cnc(C(=O)O)c2)ccc1OC1CCCC1	–
7.2	CC(C)(C)c1ccc(-c2ccc(-n3cnc(C(=O)O)c3)cc2C#N)cc1	Activity [2]: Toxic; Activity (Mus musculus [3]): Active; Activity (Mus musculus [4]): Active; Activity [5]: Toxic; Activity (Mus musculus [6]): Tde
